In PubChem BioAssay AID493089 (Broad Institute, 2011):
Where “and” joins values, the source holds several entries; their conditions need not be identical. Equal entries are not always repeated. Inconclusive results are not listed. Calls of active or inactive are those of the source.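 The calls were made as follows: active = fitted half-maximal dose no more than ten times the top valid dose tested, with signal falling; inconclusive = flat curve at 30 to 70% inhibition, or poor fit; inactive = the rest, including rising signal.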

Experiments:
[1] = Candida CaCi-2 inhibition under fluconazole co-treatment – CaCi-2 isolate, dry powder retest, set 2, confirmation (AID 493089); settings: C. albicans CaCi-2 + fluconazole growth, Alamar Blue, 48 h
In short: (§1)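 test system = C. albicans CaCi-2, fluconazole-resistant isolate | amount = fungal inoculum at starting OD600 of 0.00015 | buffer or medium = RPMI-based defined medium with MOPS plus 8 µg/mL fluconazole | timing = 48 h compound exposure, 37 °C, 90% humidity, 2 h dye | signal = Alamar Blue fluorescence, Ex 544 nm, Em 590 nm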

[2] = tested on: C. albicans CaCi-2 (fluconazole-resistant clinical isolate) + fluconazole growth, Alamar Blue, 48 h; experiment: as above
In short: as §1

Structure (SMILES) | AC50 [2] | further results
COC(=O)Cn1c(-c2ccccc2)nc2ccccc21 | – | activity change, negative = inhibition ([1]; at 12 µM (top of the series)): -10.6% (inactive)
O=C(Cn1c2ccccc2c2nc3n(c(=O)c21)CCS3)N1CCOCC1 | 3570 nM | –
O=C(Cn1c2ccccc2c2nc3n(c(=O)c21)CCS3)N1CCCC1 | 1100 nM and 3520 nM | –
CCN(CC)C(=O)Cn1c2ccc(F)cc2c2nc3n(c(=O)c21)CCS3 | 645 nM | –
O=C(Cn1c2ccccc2c2nc3n(c(=O)c21)CCS3)N1CCCCC1 | 2150 nM | –
COc1ccc(NC(=O)Cn2c3ccccc3c3nc4n(c(=O)c32)CCS4)cc1 | 3020 nM | –
N#Cc1cccc(N2CCN(C(=O)c3ccc(Cl)cc3)CC2)n1 | – | activity change, negative = inhibition ([1]; at 12 µM (top of the series)): -7.37% (inactive)
CCN(CC)C(=O)Cn1c2ccccc2c2nc3n(c(=O)c21)CCS3 | 1740 nM and 2300 nM | –
COc1ccc2c(c1)c1nc3n(c(=O)c1n2CC(=O)N1CCC(C)CC1)CCS3 | – | activity change, negative = inhibition ([1]; at 1.2 µM (top of the series)): -8.53% (inactive)
O=C(O)Cn1nc(-c2ccccc2)c2ccccc21 | – | activity change, negative = inhibition ([1]; at 12 µM (top of the series)): -10.3% (inactive)
O=C(Cn1c2ccc(F)cc2c2nc3n(c(=O)c21)CCS3)N1CCCCCC1 | 1490 nM | –
CC1CCN(C(=O)Cn2c3ccc(F)cc3c3nc4n(c(=O)c32)CCCS4)CC1 | 2740 nM | –
O=C(Cn1c2ccccc2c2nc3n(c(=O)c21)CCCS3)c1ccc(F)cc1 | – | activity change, negative = inhibition ([1]; at 12 µM (top of the series)): -21.3% (inactive)
COC(=O)Cn1nc(-c2ccc(C)cc2)c2ccccc21 | 12000 nM | –
O=C(Cn1c2ccc(F)cc2c2nc3n(c(=O)c21)CCS3)N1CCCC1 | 583 nM | –
O=c1c2[nH]c3ccccc3c2nc2n1CCS2 | 10500 nM | –
O=c1c2[nH]c3ccc(F)cc3c2nc2n1CCS2 | 3410 nM | –
O=C(Cn1c2ccc(F)cc2c2nc3n(c(=O)c21)CCS3)N1CCCCC1 | 628 nM | –
O=C(Cn1c2ccccc2c2nc3n(c(=O)c21)CCS3)NCCc1ccc(Cl)cc1 | – | activity change, negative = inhibition ([1]; at 12 µM (top of the series)): -24.6% (inactive)
COC(=O)Cn1nc(-c2ccccc2)c2ccccc21 | 2890 nM | –
CC1CCN(C(=O)Cn2c3ccccc3c3nc4n(c(=O)c32)CCS4)CC1 | 5130 nM | –
